Experiments:
[1] = biological target: Sulfonylurea receptor 2, Kir6.2 (Homo sapiens) (UniProt Q14654+O60706); assay: Hill Coefficient calculated by curve fitting of data to a single binding site model; format: protein-complex assay
Summary of the method: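 Competition curves from displacement of 14 nM [3H]P1075 from canine cardiac P3 membranes (500–700 μg, 60 min, MgATP/vanadate/Mg2+ sucrose-Tris buffer pH 7.4, filtration read-out) were fitted to a single-site model to give the Hill coefficient.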

Rattus norvegicus [2] = species on record: Rattus norvegicus; assay: Inhibitory concentration against methoxamine-induced contractions in rat aorta; format: functional, organism-based
Rattus norvegicus [3] = species on record: Rattus norvegicus; assay: Effective concentration required to increase time to the onset of contracture (TTC) in globally ischemic rat hearts; format: functional

Structure (SMILES) | Hill coefficient [1] | IC50 (Rattus norvegicus [2]; Rattus norvegicus, Aorta) [nM] | EC25 (Rattus norvegicus [3]) [nM] | IC50 (Rattus norvegicus [2]) [nM]
CC(/N=C(\NC#N)Nc1ccccc1)C(C)(C)C (stereo not given) | 1.04 | 980 | 1290 | –
CCC(C)(C)/N=C(\NC#N)Nc1ccc(I)c(N=[N+]=[N-])c1 | 0.82 | – | 39 | –
CC(/N=C(\NC#N)Nc1cccc(C#N)c1)C(C)(C)C (stereo not given) | 0.67 | 190 | 1460 | –
CCC(C)(C)/N=C(\NC#N)Nc1ccc(C#N)cc1 | 0.99 | 130 | 400 | –
CCC(C)(C)/N=C(\NC#N)Nc1cccc(S(=O)(=O)N2CCCCC2)c1 | – | 12800 | >10000 | –
CCC(C)(C)/N=C(\NC#N)Nc1ccc(S(=O)(=O)N2CCCCC2)cc1 | – | > 30 | >10000 | –
CC1(C)Oc2ccc(C#N)cc2[C@H](N2CCCC2=O)[C@H]1O (single isomer, unassigned) [(-)-CROMAKALIM] | – | – | 2300 | 40.1
COc1ccc(Cl)cc1C(=O)NCCc1ccc(S(=O)(=O)NC(=O)NC2CCCCC2)cc1 [GLYBURIDE] | 0.67 | – | – | –
C/N=C(\NC#N)Nc1ccc(C#N)cc1 | – | 130000 | >10000 | –
CC(C)(C)/N=C(\NC#N)Nc1ccc(C#N)cc1 | 1.15 | 530 | 1380 | –
CCC(C)(C)/N=C(\NC#N)Nc1cccnc1 | 1.17 | 4.4 | 60 | –
CC(C)/N=C(\NC#N)Nc1ccc(C#N)cc1 | 0.81 | – | – | –
CC(/N=C(\NC#N)Nc1ccc(C#N)cc1)C(C)(C)C (stereo not given) | 0.75 | 30.3 | 390 | –
CCC(C)(C)/N=C(\NC#N)Nc1ccc(I)cc1 | 0.76 | 1.4 | 140 | –
CC(N/C(=N\C#N)Nc1ccncc1)C(C)(C)C (stereo not given) [PINACIDIL ANHYDROUS] | 0.86 | 59.6 | 1200 | –
CC1(C)Oc2ccc(C#N)cc2[C@H](N2CCCC2=O)[C@H]1O | 1.06 | – | – | –
CC1(C)Oc2ccc(C#N)cc2[C@H](N2CCCC2=O)[C@H]1O (single isomer, unassigned) | 1.5 | – | – | –
CC1(C)Oc2ccc(C#N)cc2[C@H](N2CCCC2=O)[C@H]1O [(-)-CROMAKALIM] | – | – | >30000 | 6500
